The subject of one data set is T. gondii. The conditions noted are these: cited from earlier work.
Data set [1] has as its system T. gondii ME49 strain (type II) tachyzoites. The data set is described as follows: Effect on tachyzoites of the ME49 strain in NDHF fibroblasts. The conditions noted are these: 1 μM TST, 0.1 μM SAHA, 24 h. Type of data set: cell-based, Toxoplasma gondii.
In data set [2] the test system is bradyzoites of the EGS strain. The data set is described as follows: Activity against bradyzoites of the EGS strain in 96 h-infected NDHF fibroblasts. Type of data set: cell-based, Toxoplasma gondii. To be noted: 48 h; for proliferation or viability of bradyzoites: 1 and 5 μM TST, 0.1 μM SAHA. Put shortly:
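Tachyzoites of the EGS strain expressing SAG1mCherry/BAG1sfGFP were grown in NDHF fibroblasts for 96 h, when bradyzoite conversion and spontaneous cyst formation are higher, then treated for 48 h. DMSO was at most 0.1% (v/v). Bradyzoites were imaged by fluorescence microscopy and fluorescence intensity was quantified. Two independent experiments; one-way ANOVA with Bonferroni test.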

Data set [3] deals with i. p. (intra peritoneal) macrophages. The data set is described as follows: Cytotoxicity assay in host cells. It counts as cell-based, mouse. The conditions noted are these: read-out: Macrophages CC50; 48h.
Data set [4] in a line: Cytotoxicity assay in host cells. Type of data set: cell-based, Human. The conditions noted are these: human, NDHF fibroblasts; for CC50 at 48 h: NDHF CC50, 48h.
A short description of data set [5]: Cytotoxicity assay in host cells. Type of data set: cell-based. To be noted: mouse, primary microglial cultures (mixed astrocytes/microglia).
For data set [6], the system named is histone H4 (lys16) acetylation in T. gondii. The data set is described as follows: Western blot of histone H4 acetylation in treated tachyzoites. It counts as cell-based, Toxoplasma gondii. To be noted: 0,2 μM SAHA, 1 μM TST, 48 h. The essentials: (§1)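 Infected NDHF fibroblasts were treated for 48 h. Tachyzoites were released by 30G needle passage, pelleted at 2000 rcf for 10 min and filter-purified; 10^6 parasites were cryolysed with protease inhibitors. Primary antibodies, 1 h: H3 and acetyl-H3 Lys9/14 each 1:1000; H4 1:3000, acetyl-H4 Lys16 1:1000; α-tubulin 1:1000, acetylated α-tubulin 1:2000. Detection by HRP secondaries and ECL. Bands from three experiments were normalised to GAPDH, and acetylated/total ratios were computed.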
Background: A western blot detects proteins with antibodies after separation by electrophoresis.

The subject of data set [7] is histone H3 (Lys 9/14) acetylation in T. gondii. Description: Western blot of histone H3 acetylation in treated tachyzoites. It counts as cell-based, Toxoplasma gondii. The conditions noted are these: 0,2 μM SAHA, 1 μM TST, 48 h. Put shortly: as §1
Data set [8] concerns T. gondii RH-ACP-YFP tachyzoite mitochondria. The data set is described as follows: MitoTracker fluorescence analysis of parasite mitochondria. The conditions noted are these: 1 μM TST, 0.1 μM SAHA, 24 h. It counts as cell-based, Toxoplasma gondii. Put shortly:
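NDHF fibroblasts infected with RH-ACP-YFP tachyzoites were treated for 24 h, then incubated with 50 nM MitoTracker Red CMXRos for 45 min. Mitochondrial membrane potential and partitioning were assessed by confocal and SR-SIM imaging. Two independent experiments.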

Another data set deals with T. gondii RH tachyzoites. The data set is described as follows: Fluorescence microscopy of cell division and apicoplast. Type of data set: cell-based, Toxoplasma gondii. To be noted: 1 μM TST, 0.1 μM SAHA, 24 h; for effect on apicoplast: ACP-YFP tachyzoites. Put shortly:
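NDHF fibroblasts were infected with RH-ACP-YFP tachyzoites and treated for 24 h, then fixed 40 min in 4% formaldehyde/PBS and permeabilised 15 min in 0.5% Triton X-100. Staining used anti-SAG1 and rabbit anti-centrin1 (1:1000), Alexa secondaries (1:800) and Hoechst (0.5 μg/mL). Daughter budding was also examined in RH-infected cells with anti-IMC1 (1:1000). Imaging by confocal and SR-SIM; two independent experiments.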

In data set [9] the test system is T. gondii RH strain (type I) tachyzoites. The data set is described as follows: Antiproliferative assay, tachyzoites of RH strain in LLC-MK2 cells. It counts as cell-based. To be noted: Toxoplasma gondii.
The test system of data set [10] is T. gondii EGS strain (atypical, I/III). Description: Antiproliferative assay, tachyzoites of EGS strain. It counts as cell-based. To be noted: Toxoplasma gondii, 48 h, read-out: T. gondii EGS IC50.
The next data set deals with NDHF fibroblasts. The data set is described as follows: Cytotoxicity assay in host cells. It counts as cell-based, Human.
The next data set concerns T. gondii α-tubulin. The data set is described as follows: Western blot of α-tubulin and acetylated α-tubulin in treated tachyzoites. To be noted: 1 μM TST, 0.1 μM SAHA, 48 h. Type of data set: cell-based, Toxoplasma gondii. The essentials:
as §1

Data set [11] deals with H4 acetylation in T. gondii. To be noted: ref Bougdour et al., 2009; cited from earlier work.

Like-named read-outs stand apart in the source and are kept apart here.

Regarding `COc1cccc(CC(=O)Nc2ccc(C(=O)NO)cc2)c1` [N-hydroxy-4-[2-(3-methoxyphenyl)acetamido]benzamid], the IC50 in the data set on T. gondii (RH strain, ref Loeuillet et al., 2018) was 0.35 µM.
On to `O=C(CCCCCCC(=O)Nc1ccccc1)NO` [SAHA, Suberoylanilide Hydroxamic Acid], for which the “tachyzoite proliferation, ME49 strain” value in data set [1] is recorded as “inhibit tachyzoite proliferation significantly”. Moreover, in [2] (0.2 μM SAHA), the “amount of bradyzoites in the culture” value is given as “maintained the same amount of bradyzoites in the culture as in the control”. In addition, in data set [2], the “proliferation or viability of bradyzoites” value is listed as “inhibited significantly”. Further, the cytotoxic concentration (CC50) in data set [3] amounted to 4.61 µM. Further, the CC50 at 48 h in data set [4] and in data set [5] was above 20 µM in each case. For the same compound, the “acetylation levels of H4 (lys16), rH4ac/rH4” value in data set [6] is given as “modest increase”. For the same compound, in data set [7], the “acetylation levels of H3 (Lys 9/14), rH3ac/rH3” value was “modest increase”. Besides, the “effect on parasite mitochondria (Mitotracker)” value in data set [8] is “mitochondrion fragmentation”. Besides, the “effect on cell division / daughter cell budding” value in the data set on T. gondii RH tachyzoites is on record as “masses of damaged parasites showing several centrosomes”. Also, the effect on apicoplast result in the data set with T. gondii RH tachyzoites was “apicoplast fragmentation”.
As to `CN1CCc2c(c3ccccc3n2Cc2ccc(C(=O)NO)cc2)C1` [TST, Tubastatin A], the IC90 in data set [9] (LLC-MK2) amounted to 5 µM. The IC50 in data set [9] (LLC-MK2, 24 h) amounted to 0.019 ± 0.001 µM; in data set [9] (LLC-MK2, 48 h, read-out: T. gondii RH IC50) it was 0.52 µM; in data set [10] it was 0.29 µM. In addition, in [1], the “tachyzoite proliferation, ME49 strain” value is “inhibit tachyzoite proliferation significantly”. Further, the “proliferation or viability of bradyzoites” value in data set [2] was “inhibited significantly”. Besides, in [3], the cytotoxic concentration (CC50) came out at 13.5 µM. In [4] (CC50, NDHF fibroblasts, treatment for 120 h with higher concentrations (20–80 μM)), the CC50 at 120 h was 29.9 µM. The CC50 at 48 h in data set [4] and in data set [5] was above 20 µM in each case. Also, in the data set with NDHF fibroblasts (CC50 in NDHF after 120 h), the “CC50 times higher than the IC50 obtained for T. gondii” value stood at 57 times. In addition, the selective index entry in the data set on NDHF fibroblasts (in different types of mammalian cells after 48 h of treatment) is recorded as “at least 20”. Further, in [6], the “acetylation levels of H4 (lys16), rH4ac/rH4” value is recorded as “significant increase”. The “acetylation levels of H3 (Lys 9/14), rH3ac/rH3” value in data set [7] is “decrease below the levels of the untreated cells”. In the data set on T. gondii α-tubulin, the “tubulin acetylation levels, ratio rTubac/rTub” value is listed as “no change”. Also, the “effect on parasite mitochondria (Mitotracker)” value in [8] was “reduction of the labeling intensity of mitochondria”. The “effect on cell division / daughter cell budding” value with T. gondii RH tachyzoites is recorded as “formation of a rounded mass of parasites”. Besides, in the data set with T. gondii RH tachyzoites, the effect on apicoplast result is given as “Alteration at the apicoplast partition”.
Turning to `CCc1nc(N)nc(N)c1-c1ccc(Cl)cc1` [pyrimethamine], in the data set with T. gondii (read-out: IC50 against T. gondii, ref Dubar et al., 2011, Martins-Duarte, 2006), the IC50 is 0.12 µM.
On to FR235222, for which the H4 acetylation result in [11] is recorded as “increased H4 acetylation”.

The IC50 is the concentration needed to halve the response being measured. As usually defined, the CC50 is the concentration at which the toxic effect on the cells reaches its halfway point. The term IC90 denotes the concentration needed for an effect of 90%. Lower therefore signals greater potency.

The values above are taken from publication PMC7771113 (International Journal for Parasitology: Drugs and Drug …, 2020).
